# Measured values from different studies.
# Protocols differ between the studies behind these lines.
# CACNA1C: Voltage-dependent L-type calcium channel subunit alpha-1C (CACNA1C, Homo sapiens, UniProt Q13936)
# CDK4 with cyclin D1: Cyclin-dependent kinase 4, with cyclin D1 (CDK4, Homo sapiens, UniProt P11802)
# AMY2: Pancreatic alpha-amylase (AMY2, Sus scrofa, UniProt P00690)
# CDK4 with cyclin D3: Cyclin-dependent kinase 4, with cyclin D3 (CDK4, Homo sapiens, UniProt P11802)
# CHRM2: Muscarinic acetylcholine receptor M2 (CHRM2, Homo sapiens, UniProt P08172)
SMILES,target,test,test system,setting,IC50
COc1ccc2c(c1)CN(C(=O)CCN1CCC(Cc3ccccc3)CC1)CC[S@@+]2[O-],CACNA1C,"ion current, inhibitor, patch clamp",,,> 100 µM
CN(C)C(=O)c1cc2cnc(Nc3ccc(-c4cccc5c(=O)cc(N6CCOCC6)oc45)c(F)c3)nc2n1C1CCCC1,CDK4 with cyclin D1,"enzyme activity, inhibitor, radiometric",,,0.116 µM
O=c1c(O)c(-c2ccc(O)cc2)oc2cc(O)cc(O)c12,AMY2,"enzyme activity, inhibitor",,,10.4 µM
CNS(=O)(=O)c1ccc(Nc2ncc(C(F)(F)F)c([C@H]3CC[C@@](C)(O)CC3)n2)c(C)c1,CDK4 with cyclin D3,"enzyme activity, inhibitor, radiometric",,,3.47 µM
O=C(/C=C/c1ccc(O)c(O)c1)O[C@H](Cc1ccc(O)c(O)c1)C(=O)O,"Pancreatic triacylglycerol lipase (PNLIP, Sus scrofa, UniProt P00591)","enzyme activity, inhibitor, absorbance",,pH 8,137 µM
CC(C)NC(=O)COc1cccc(-c2nc(Nc3ccc4[nH]ncc4c3)c3ccccc3n2)c1,"Organic anion transporter 3 (SLC22A8, Homo sapiens, UniProt Q8TCC7)","transporter uptake, inhibitor, radiometric",HEK293,,> 1 µM
O=C(CCNC(=O)CNC(=O)CC(c1ccccc1)(c1ccccc1)c1ccccc1)NC[C@@H]1CCCN(Cc2cccnc2F)C1,CHRM2,"ligand displacement, radioligand",,cell membranes,> 30 µM
COc1ccc(-c2oc3cc(Nc4ncc5cc(C(=O)N(C)C)n(C6CCCC6)c5n4)ccc3c(=O)c2F)cc1,CDK4 with cyclin D1,"enzyme activity, inhibitor, radiometric",,,1.07 µM
Cc1cc(S(=O)(=O)NCCO[C@H]2CC[C@H](CN3CCC(c4ccn5c(N6CCC(=O)NC6=O)cnc5c4)CC3)CC2)ccc1Nc1ncc2cc(Cl)c(=O)n(C3CCCC3)c2n1,CDK4 with cyclin D3,"enzyme activity, inhibitor, radiometric",,,0.026 µM
CN1CCC(CNc2ccc3ncc(-c4cccc(OC(F)(F)F)c4)n3n2)CC1,CHRM2,"cAMP, antagonist",,,5.14 µM
CNS(=O)(=O)c1ccc(Nc2ncc(C(F)(F)F)c(N3CCC[C@](C)(O)C3)n2)c(C)c1,CDK4 with cyclin D3,"enzyme activity, inhibitor, radiometric",,,0.827 µM
NC/C(=C\F)COc1cccc(Cn2c(=S)[nH]c(=O)c3[nH]cnc32)c1,CACNA1C,"ion current, inhibitor",,,> 100 µM
CN(C)C(=O)c1cc2cnc(Nc3ccc(-c4cccc5c(=O)cc(N6CCNCC6)oc45)cc3)nc2n1C1CCCC1,CDK4 with cyclin D1,"enzyme activity, inhibitor, radiometric",,,0.29 µM
O=C(CCNC(=O)CNC(=O)CC(c1ccccc1)(c1ccccc1)c1ccccc1)NCC1CCN(Cc2ccc(F)cc2)CC1,CHRM2,"ligand displacement, radioligand",,cell membranes,6.4 µM
N=C(N)c1ccc(OCCCCCOc2ccc(C(=N)N)cc2)cc1,"Chymotrypsinogen A (Bos taurus, UniProt P00766)","enzyme activity, inhibitor, absorbance",,,> 1750 µM
CN1CCN(c2cc(=O)c3ccc(Nc4ncc5cc(C(=O)N(C)C)n(C6CCCC6)c5n4)cc3o2)CC1,CDK4 with cyclin D1,"enzyme activity, inhibitor, radiometric",,,0.008 µM
O=c1cc(-c2ccc(O)c(O)c2)oc2c(Br)c(O)c(Br)c(O)c12,AMY2,"enzyme activity, inhibitor",,,0.99 µM
CN(C)C(=O)c1cc2cnc(Nc3ccc(-c4ccc5c(=O)cc(N6CCOCC6)oc5c4)c(F)c3)nc2n1C1CCCC1,CDK4 with cyclin D1,"enzyme activity, inhibitor, radiometric",,,0.0123 µM
Cc1cc(O)c(-c2ccc([C@@H](C)CN(C)C)cc2)c2c1[nH]c(=O)c1sccc12,"Cyclin-dependent kinase 19, with cyclin C (CDK19, Homo sapiens, UniProt Q9BWU1)","enzyme activity, inhibitor",,,> 1 µM
